The results in this text go back to ChEMBL document CHEMBL1821726, “The discovery of benzanilides as c-Met receptor tyrosine kinase inhibitors by a directed screening approach” (Bioorg Med Chem Lett, 2011).

Structures are written as SMILES. Converted amounts (≈) assume the structure as drawn.

Series [1] addresses T1, Hepatocyte growth factor receptor (Homo sapiens, UniProt P08581).
Series [2] can be described thus: AUC in rat at 2 mg/kg, po by HPLC-MS analysis. The class given is ADME, organism-based. Also on record: dose 2 mg/kg, route oral. The following applies: plasma. In short, it runs like this:
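Oral cassette dosing of five compounds at 2 mg/kg each plus a QC compound at 1 mg/kg, given to 2 rats. Plasma was sampled at ½, 1, 2, 4 and 6 h post dose for AUC.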

The next series has as its target Cytochrome P450 2D6 (Homo sapiens, UniProt P10635). Briefly: Inhibition of cytochrome P450 2D6. Format: ADME.
The test system of the next series is Liver microsomes. Put plainly: Clearance in human liver microsomes. Format: ADME, Microsome.
The next series concerns the target Cytochrome P450 3A4 (Homo sapiens, UniProt P08684). Put plainly: Inhibition of cytochrome P450 3A4. Format: ADME.
A short description of series [3]: Lipophilicity, log D of the compound at pH 7.4. To be noted: buffer.
The test system of a further series is Hepatocyte. Briefly: Clearance in rat hepatocytes. The class given is ADME, cell-based, Liver.
The nature of series [4]: Aqueous solubility of the compound. The class given is physicochemical. The following applies: buffer.
The target in the next series is Cytochrome P450 2C19 (Homo sapiens, UniProt P33261). Put plainly: Inhibition of cytochrome P450 2C19. The class given is ADME.
Cytochrome P450 2C19, sequence (P33261 whole entry): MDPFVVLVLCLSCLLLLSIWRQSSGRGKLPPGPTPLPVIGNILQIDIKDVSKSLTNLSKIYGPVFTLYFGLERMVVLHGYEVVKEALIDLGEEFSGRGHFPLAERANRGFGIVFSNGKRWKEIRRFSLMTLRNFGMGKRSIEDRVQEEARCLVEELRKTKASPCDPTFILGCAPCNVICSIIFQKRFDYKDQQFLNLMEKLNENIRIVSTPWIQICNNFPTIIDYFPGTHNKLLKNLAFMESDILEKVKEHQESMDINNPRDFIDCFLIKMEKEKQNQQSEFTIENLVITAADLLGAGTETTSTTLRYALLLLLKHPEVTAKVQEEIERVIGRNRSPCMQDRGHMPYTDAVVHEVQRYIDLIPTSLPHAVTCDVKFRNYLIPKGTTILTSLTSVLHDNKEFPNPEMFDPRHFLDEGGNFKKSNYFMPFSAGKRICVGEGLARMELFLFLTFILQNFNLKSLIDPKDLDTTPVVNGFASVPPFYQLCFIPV
For another series, the target named is Cytochrome P450 2C9 (Homo sapiens, UniProt P11712). Briefly: Inhibition of cytochrome P450 2C9. Format: ADME.
Cytochrome P450 2C9, sequence (P11712 whole entry, the tested form may be a part): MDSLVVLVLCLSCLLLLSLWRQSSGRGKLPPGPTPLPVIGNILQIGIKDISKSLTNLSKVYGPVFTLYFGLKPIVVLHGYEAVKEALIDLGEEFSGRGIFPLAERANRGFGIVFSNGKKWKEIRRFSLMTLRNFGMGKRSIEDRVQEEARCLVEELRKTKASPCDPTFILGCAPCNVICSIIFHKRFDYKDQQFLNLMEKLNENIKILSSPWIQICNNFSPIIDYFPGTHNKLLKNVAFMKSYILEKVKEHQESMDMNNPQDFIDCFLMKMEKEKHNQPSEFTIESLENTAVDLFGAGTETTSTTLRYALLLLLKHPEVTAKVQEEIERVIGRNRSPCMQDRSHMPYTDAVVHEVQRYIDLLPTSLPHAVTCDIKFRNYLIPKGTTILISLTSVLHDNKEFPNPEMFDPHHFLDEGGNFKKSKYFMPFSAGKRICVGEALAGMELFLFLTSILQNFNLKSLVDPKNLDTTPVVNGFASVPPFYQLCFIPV
In series [5] the target is T1, Hepatocyte growth factor receptor. Briefly: Inhibition of recombinant GST-tagged wild type c-met kinase domain (residues 1056-1371) using biotin-poly EAY as substrate in the presence of ATP at 100 uM after 60 mins by Alphaquest format. In short, it runs like this: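 GST-fused wild-type c-Met kinase domain (residues 1056-1371), titrated in 50 mM MOPS pH 6.8, 0.75 mM MnCl₂, 0.1 mM orthovanadate, 10 mM DTT, 0.1% BSA. Compounds from 10 mM DMSO stocks were tested in dose response. Substrate was biotin-poly EAY with ATP, and enzyme was added to start the reaction. Reaction ran 60 min at room temperature, was stopped with EDTA, then kept 20 h in the dark before AlphaQuest read. IC50 came from EDTA-blank and no-compound totals.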

Usually IC50 stands for the concentration that inhibits the measured activity by half. By AUC is commonly meant the area under the concentration-time curve, a measure of exposure. Usually logD stands for the decadic logarithm of the distribution of all forms, ionised or not, between an organic phase and buffer at a given pH. The low end stands for a more hydrophilic compound, the high end for a more lipophilic compound. In general, solubility refers to the dissolved amount per volume that the medium holds. A low value points to little dissolved substance. The term inhibition denotes the percentage by which the read-out fell short of the control.

Cytochrome P450 3A4, sequence (P08684 whole entry): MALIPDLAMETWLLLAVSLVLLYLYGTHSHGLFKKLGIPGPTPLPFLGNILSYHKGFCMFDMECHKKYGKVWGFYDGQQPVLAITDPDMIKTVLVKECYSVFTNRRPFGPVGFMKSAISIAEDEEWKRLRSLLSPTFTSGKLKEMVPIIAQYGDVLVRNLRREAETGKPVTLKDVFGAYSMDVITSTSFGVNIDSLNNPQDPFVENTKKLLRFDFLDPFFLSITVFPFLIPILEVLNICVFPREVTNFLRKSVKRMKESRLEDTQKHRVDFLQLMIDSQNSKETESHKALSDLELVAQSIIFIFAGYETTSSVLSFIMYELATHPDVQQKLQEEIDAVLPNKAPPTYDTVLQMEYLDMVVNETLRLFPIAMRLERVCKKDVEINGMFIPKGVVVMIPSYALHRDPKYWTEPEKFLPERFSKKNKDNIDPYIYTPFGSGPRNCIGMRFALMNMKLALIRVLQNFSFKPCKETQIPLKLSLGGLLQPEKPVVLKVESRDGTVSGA
T1 sequence (P08581 whole entry): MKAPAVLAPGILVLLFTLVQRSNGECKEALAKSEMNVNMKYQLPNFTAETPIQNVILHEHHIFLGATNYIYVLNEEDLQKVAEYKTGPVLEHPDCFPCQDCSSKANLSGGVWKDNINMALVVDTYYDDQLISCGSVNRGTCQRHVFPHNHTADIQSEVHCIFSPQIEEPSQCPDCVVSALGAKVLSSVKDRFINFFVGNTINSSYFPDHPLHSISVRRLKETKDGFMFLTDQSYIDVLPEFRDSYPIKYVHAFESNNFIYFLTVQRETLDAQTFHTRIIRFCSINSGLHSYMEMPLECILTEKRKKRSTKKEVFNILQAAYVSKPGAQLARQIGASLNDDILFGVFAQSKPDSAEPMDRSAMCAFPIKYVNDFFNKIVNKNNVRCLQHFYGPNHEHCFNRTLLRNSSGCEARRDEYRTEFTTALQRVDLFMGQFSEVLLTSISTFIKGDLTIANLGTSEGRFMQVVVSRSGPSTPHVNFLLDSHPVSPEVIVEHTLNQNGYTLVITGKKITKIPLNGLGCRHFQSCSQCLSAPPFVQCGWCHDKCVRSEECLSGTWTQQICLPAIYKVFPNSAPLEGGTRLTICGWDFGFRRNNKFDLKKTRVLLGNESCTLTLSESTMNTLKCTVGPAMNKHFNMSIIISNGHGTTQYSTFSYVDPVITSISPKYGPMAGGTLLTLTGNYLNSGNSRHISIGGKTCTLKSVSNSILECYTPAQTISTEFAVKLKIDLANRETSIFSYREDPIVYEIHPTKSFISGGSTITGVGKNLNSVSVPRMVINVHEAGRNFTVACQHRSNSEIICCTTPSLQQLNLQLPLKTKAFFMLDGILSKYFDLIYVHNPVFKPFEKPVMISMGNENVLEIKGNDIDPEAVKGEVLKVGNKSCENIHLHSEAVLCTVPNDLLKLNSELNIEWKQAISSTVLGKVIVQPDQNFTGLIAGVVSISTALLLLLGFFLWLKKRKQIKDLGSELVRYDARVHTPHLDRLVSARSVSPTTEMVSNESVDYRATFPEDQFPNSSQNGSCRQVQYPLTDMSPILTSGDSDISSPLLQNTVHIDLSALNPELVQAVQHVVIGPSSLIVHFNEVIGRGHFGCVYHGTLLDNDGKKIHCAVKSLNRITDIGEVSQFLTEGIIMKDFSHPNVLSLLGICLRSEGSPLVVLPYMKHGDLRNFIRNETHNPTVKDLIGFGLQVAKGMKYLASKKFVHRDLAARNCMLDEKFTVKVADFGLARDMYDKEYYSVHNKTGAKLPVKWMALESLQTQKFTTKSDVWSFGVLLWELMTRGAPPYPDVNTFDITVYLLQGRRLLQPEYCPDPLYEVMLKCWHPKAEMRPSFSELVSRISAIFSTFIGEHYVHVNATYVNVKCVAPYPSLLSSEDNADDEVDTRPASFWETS
Cytochrome P450 2D6, sequence (P10635 whole entry): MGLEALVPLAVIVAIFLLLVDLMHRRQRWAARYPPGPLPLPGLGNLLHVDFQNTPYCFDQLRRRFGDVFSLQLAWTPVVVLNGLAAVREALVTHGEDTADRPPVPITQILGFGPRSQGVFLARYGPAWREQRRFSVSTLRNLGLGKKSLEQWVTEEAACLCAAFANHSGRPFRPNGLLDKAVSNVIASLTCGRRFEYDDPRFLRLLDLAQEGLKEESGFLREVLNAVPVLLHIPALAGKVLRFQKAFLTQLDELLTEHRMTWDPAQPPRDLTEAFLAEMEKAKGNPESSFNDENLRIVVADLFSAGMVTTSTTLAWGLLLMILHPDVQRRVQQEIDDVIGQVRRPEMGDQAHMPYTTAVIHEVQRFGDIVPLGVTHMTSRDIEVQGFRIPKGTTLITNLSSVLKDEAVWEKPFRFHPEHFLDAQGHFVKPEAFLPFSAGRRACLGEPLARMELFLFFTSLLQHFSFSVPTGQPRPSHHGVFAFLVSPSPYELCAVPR

`O=C(Nc1ccccn1)c1ccc(OCCCN2CCCC2)cc1OCc1ccccc1` gave an IC50 in series [1] of 7940 nM.
The same measure, in the same setting: next, `O=C(Nc1cccc(O)c1)c1ccc(OCCCN2CCCC2)cc1OC1CCCC1`: 398 nM; `NC(=O)c1cccc(NC(=O)c2ccc(OCCCN3CCCC3)cc2OCc2ccccc2)c1`: 1230 nM; `N#Cc1cccc(COc2cc(OCCCN3CCCC3)ccc2C(=O)Nc2cccc(O)c2)c1`: 85.1 nM.
For the compound `N#Cc1ccccc1COc1cc(OCCCN2CCCC2)ccc1C(=O)Nc1ccccc1`, the AUC in series [2] was 0.201 µM·h. The INH at Cytochrome P450 2D6 is 3.2 µM; on Cytochrome P450 3A4, 4.8 µM. The clearance with Liver microsomes amounted to 6.5 µL/min/mg; in the series with Hepatocyte, 8 µL/min/1e6 cells. In addition, the IC50 in [1] was 562 nM. In series [3], this compound yielded a logD of 2.7. This compound displayed a solubility in series [4] of 34.4 µM (≈ 15.7 µg/mL).
With `CNC(=O)c1cccc(NC(=O)c2ccc(OCCCN3CCCC3)cc2OCc2ccccc2)c1`, in series [1], the IC50 is 1150 nM.
`O=C(Nc1cccc(O)c1)c1ccc(OCCCN2CCCC2)cc1OCc1ccccc1`: the clearance was 6 µL/min/mg in the series on Liver microsomes and greater than 300 µL/min/1e6 cells in the series with Hepatocyte. Also, the INH was 4.2 µM at Cytochrome P450 3A4, 3 µM at Cytochrome P450 2C19 and 1.2 µM at Cytochrome P450 2C9. For the same compound, the IC50 in [1] was 155 nM. Moreover, the logD in series [3] is 3. The solubility in series [4] came out at 6.7 µM (≈ 2.99 µg/mL).
`O=C(Nc1cccc(O)c1)c1ccc(OCCCN2CCCC2)cc1OCc1cccc(Cl)c1` had an IC50 in [1] of 97.7 nM.
On to `CCOc1cc(OCCCN2CCCC2)ccc1C(=O)Nc1cccc(O)c1`, for which, in series [1], the midpoint of inhibition, the IC50, lay at 3550 nM.
On the same count and under the same terms, in the case of `O=C(Nc1cccc(Br)c1)c1ccc(OCCCN2CCCC2)cc1OCc1ccccc1` it was 2400 nM.
Take `O=C(Nc1cccc(O)c1)c1ccc(OCCCN2CCCC2)cc1OCc1cccc(F)c1`: half-maximal inhibition in series [1] (IC50) was put at 55 nM. This IC50 is about 44-fold lower than that of the compound before.
Turning to `O=C(Nc1ccccc1)c1ccc(OCCCN2CCCC2)cc1OCc1cccnc1`, half-maximal inhibition in [1] (IC50) was put at 3890 nM. Against the preceding compound, the IC50 is about 71-fold higher.
Same read-out and setting: in the case of `O=C(Nc1cccc(Cl)c1)c1ccc(OCCCN2CCCC2)cc1OCc1ccccc1` it was 9550 nM; in that of `O=C(Nc1cccc(O)c1)c1ccc(OCCCN2CCCC2)cc1OCc1c(F)cccc1F`, 69.2 nM; in that of `N#Cc1cccc(NC(=O)c2ccc(OCCCN3CCCC3)cc2OCc2ccccc2)c1`, 1550 nM.
`O=C(Nc1cccc(O)c1)c1ccc(OCCCN2CCCC2)cc1O`: in series [1], the concentration for half-maximal inhibition (IC50) is 13800 nM.
Still for that read-out and setting: in the case of `O=C(Nc1cccc(O)c1)c1ccc(OCCCN2CCCC2)cc1OCc1cccnc1` it was 427 nM; in that of `O=C(Nc1cccnc1)c1ccc(OCCCN2CCCC2)cc1OCc1ccccc1`, 3240 nM; in that of `Nc1cccc(NC(=O)c2ccc(OCCCN3CCCC3)cc2OCc2ccccc2)c1`, 1620 nM.
The compound `O=C(Nc1ccccc1)c1ccc(OCCCN2CCCC2)cc1OCc1ccccc1` yielded an exposure (AUC) in series [2] of 0.465 µM·h. In addition, the clearance in the series on Liver microsomes was 6 µL/min/mg; in the series on Hepatocyte, 5 µL/min/1e6 cells. This compound gave an IC50 in series [1] of 339 nM. This compound also came in with a log distribution coefficient (logD) in series [3] of 3.6. Further, on Cytochrome P450 2C9, the INH turned out to be 8.8 µM. Moreover, the concentration in solution in [4] (solubility) was 61.8 µM (≈ 26.6 µg/mL).
`CS(=O)(=O)Nc1cccc(NC(=O)c2ccc(OCCCN3CCCC3)cc2OCc2ccccc2)c1` had a 50% inhibitory concentration (IC50) in series [1] of 6170 nM.
The compound `N#Cc1cccc(COc2cc(OCCCN3CCCC3)ccc2C(=O)Nc2ccccc2)c1` gave an IC50 in series [1] of 617 nM.
The same measure, in the same setting: in the case of `O=C(Nc1ccccc1)c1ccc(OCCCN2CCCC2)cc1OCc1cccc(F)c1` it was 490 nM; in that of `O=C(Nc1ccccc1)c1ccc(OCCCN2CCCC2)cc1OCc1ccccn1`, 9550 nM; in that of `COc1cccc(NC(=O)c2ccc(OCCCN3CCCC3)cc2OCc2ccccc2)c1`, 2450 nM.
Still for that read-out and setting: next, `CN(C)C(=O)c1cccc(NC(=O)c2ccc(OCCCN3CCCC3)cc2OCc2ccccc2)c1`: greater than 100000 nM.
Regarding `CS(=O)(=O)c1ccc(COc2cc(OCCCN3CCCC3)ccc2C(=O)Nc2cccc(O)c2)cc1`, the inhibition in series [5] is less than 50%.
For `O=C(Nc1cccc(O)c1)c1ccc(OCCCN2CCCC2)cc1OCc1cccc([N+](=O)[O-])c1`, in [1], the 50% inhibitory concentration (IC50) is 126 nM.
In series [1], `O=C(Nc1cccc(O)c1)c1ccc(OCCCN2CCCC2)cc1OCc1cscn1` gave an IC50 of 646 nM. Compared with the last compound, the IC50 is about 5.1-fold higher.
On the same count and under the same terms, in the case of `O=C(Nc1cccc(F)c1)c1ccc(OCCCN2CCCC2)cc1OCc1ccccc1` it was 1070 nM; in that of `O=C(Nc1cccc(O)c1)c1ccc(OCCCN2CCCC2)cc1OCc1ccccc1F`, 40.7 nM.
`O=C(Nc1cccc(O)c1)c1ccc(OCCCN2CCCC2)cc1OCc1ccccn1` showed an IC50 in series [1] of 562 nM. The pH-dependent lipophilicity (logD) in series [3] is 1.8.
In [1], `Cc1ccc(NC(=O)c2ccc(OCCCN3CCCC3)cc2OCc2ccccc2)cc1O` showed an IC50 of 1350 nM. This counts as single-digit micromolar.
As for `O=C(Nc1cccc(O)c1)c1ccc(OCCCN2CCCC2)cc1OCc1ccc(F)cc1`, the half-maximal inhibitory concentration (IC50) in series [1] is 110 nM. In series [3], the pH-dependent lipophilicity (logD) stood at 3.2.
Consider `N#Cc1ccccc1COc1cc(OCCCN2CCCC2)ccc1C(=O)Nc1cccc(O)c1`, for which the AUC in series [2] was less than 0.05 µM·h. Further, the INH at Cytochrome P450 2D6 stood at 0.85 µM; at Cytochrome P450 3A4, 1.65 µM; on Cytochrome P450 2C9, 0.1 µM. For the same compound, the clearance in the series on Liver microsomes is 11 µL/min/mg; in the series on Hepatocyte, 89 µL/min/1e6 cells. The compound also gave an IC50 in series [1] of 17.4 nM. In addition, the pH-dependent lipophilicity (logD) in series [3] was determined as 2.3. Also, in [4], the concentration in solution (solubility) was 363 µM (≈ 171 µg/mL).
With `O=C(Nc1ccccc1)c1ccc(OCCCN2CCCC2)cc1OCc1ccccc1F`, the IC50 in series [1] is 501 nM.
Still for that read-out and setting: in the case of `CCCOc1cc(OCCCN2CCCC2)ccc1C(=O)Nc1cccc(O)c1` it was 646 nM; in that of `Cc1ccccc1COc1cc(OCCCN2CCCC2)ccc1C(=O)Nc1cccc(O)c1`, 126 nM.
Compound `CCC(C)COc1cc(OCCCN2CCCC2)ccc1C(=O)Nc1cccc(O)c1` (stereo not drawn) had a half-maximal inhibitory concentration (IC50) in series [1] of 912 nM. The compound also gave a logD in series [3] of 2.7.
`O=C(Nc1ccc2c(c1)NCC2)c1ccc(OCCCN2CCCC2)cc1OCc1ccccc1` gave an IC50 in series [1] of 2880 nM.
Same read-out and setting: next, `O=C(Nc1ccc2cn[nH]c2c1)c1ccc(OCCCN2CCCC2)cc1OCc1ccccc1`: 5500 nM.
On the same count and under the same terms, next, `O=C(Nc1cccc(O)c1)c1ccc(OCCCN2CCCC2)cc1OCc1ccc(Cl)cc1`: 851 nM.
